Experimental data reported in ChEMBL document CHEMBL4024710, “Discovery of novel 1,2,3,4-tetrahydrobenzo[4, 5]thieno[2, 3-c]pyridine derivatives as potent and selective CYP17 inhibitors” (Eur J Med Chem, 2017).
Each block holds one compound with its values, some of them ahead of it.

Columns and labels:
[1] = biological target: T1, Steroid 17-alpha-hydroxylase/17,20 lyase (Rattus norvegicus, UniProt P11715); assay: Inhibition of CYP17 in Sprague-Dawley rat testes microsomes using 17-alpha hydroxyprogesterone as substrate and NADPH as cofactor pretreated for 5 mins followed by substrate and cofactor addition after 60 mins by LC/Ms analysis; design: species or system Testis
T1 sequence (P11715 whole entry): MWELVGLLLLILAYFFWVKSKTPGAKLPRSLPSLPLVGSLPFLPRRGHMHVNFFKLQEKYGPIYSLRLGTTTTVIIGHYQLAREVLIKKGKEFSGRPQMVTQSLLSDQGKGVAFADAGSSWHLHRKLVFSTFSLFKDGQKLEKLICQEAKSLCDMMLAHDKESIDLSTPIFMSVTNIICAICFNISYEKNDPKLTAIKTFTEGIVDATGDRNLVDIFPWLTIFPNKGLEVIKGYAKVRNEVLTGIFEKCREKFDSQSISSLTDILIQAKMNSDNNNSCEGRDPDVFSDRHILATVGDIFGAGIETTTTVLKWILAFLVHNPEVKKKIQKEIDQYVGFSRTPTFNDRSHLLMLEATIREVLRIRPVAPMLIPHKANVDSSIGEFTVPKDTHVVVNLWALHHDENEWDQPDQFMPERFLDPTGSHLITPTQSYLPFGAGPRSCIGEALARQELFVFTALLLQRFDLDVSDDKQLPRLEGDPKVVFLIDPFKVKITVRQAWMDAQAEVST
Method in brief: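 Rat testis microsomes from male SD rats weighing 220–250 g, prepared at 4 °C by differential centrifugation (9000 g, then 105,000 g pellet). 2 µg protein in 0.05 M phosphate pH 7.5 preincubated with inhibitor 5 min at 25 °C. Started with 10 µM 17α-hydroxyprogesterone plus 4.2 mM NADPH, 60 min at 25 °C, stopped with methanol. Androstenedione measured by LC/MS; IC50 is the mean of at least three experiments.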

[2] = biological target: T2, CYP2C9 (Homo sapiens, UniProt P11712); assay: Inhibition of human hepatic CYP2C9 at 10 uM relative to control; type: ADME
[3] = biological target: T3, CYP1A2 (Homo sapiens, UniProt P05177); assay: Inhibition of human hepatic CYP1A2 at 1 uM relative to control; type: ADME
T3 sequence (P05177 whole entry): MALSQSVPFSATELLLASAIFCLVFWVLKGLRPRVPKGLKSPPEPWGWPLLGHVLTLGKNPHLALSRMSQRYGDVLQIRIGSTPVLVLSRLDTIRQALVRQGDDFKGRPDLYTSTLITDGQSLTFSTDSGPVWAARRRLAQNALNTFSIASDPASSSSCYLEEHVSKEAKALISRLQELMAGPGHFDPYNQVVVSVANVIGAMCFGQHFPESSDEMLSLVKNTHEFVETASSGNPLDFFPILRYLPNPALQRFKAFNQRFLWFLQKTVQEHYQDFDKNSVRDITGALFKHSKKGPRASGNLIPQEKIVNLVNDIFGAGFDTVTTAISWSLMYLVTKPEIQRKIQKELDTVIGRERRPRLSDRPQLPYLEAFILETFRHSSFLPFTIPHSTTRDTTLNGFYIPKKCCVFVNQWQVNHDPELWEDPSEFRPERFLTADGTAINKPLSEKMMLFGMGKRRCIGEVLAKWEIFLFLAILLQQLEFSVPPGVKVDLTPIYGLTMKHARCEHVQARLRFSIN

[4] = biological target: T4, CYP2C19 (Homo sapiens, UniProt P33261); assay: Inhibition of human hepatic CYP2C19 at 1 uM relative to control; type: ADME
[5] = biological target: Cytochrome P450 3A4 (Homo sapiens, UniProt P08684); assay: Inhibition of human hepatic CYP3A4; type: ADME
[6] = biological target: T5, CYP2D6 (Homo sapiens, UniProt P10635); assay: Inhibition of human hepatic CYP2D6 at 10 uM relative to control; type: ADME
[7] = biological target: T2, CYP2C9; assay: Inhibition of human hepatic CYP2C9 at 1 uM relative to control; type: ADME
[8] = biological target: T6, Steroid 17-alpha-hydroxylase/17,20 lyase (Homo sapiens, UniProt P05093); assay: Inhibition of recombinant human CYP17 expressed in human A549 cell membranes using 17-alpha hydroxyprogesterone as substrate and NADPH as cofactor pretreated for 5 mins followed by substrate and cofactor addition after 60 mins by LC/MS analysis
T6 sequence (P05093 whole entry): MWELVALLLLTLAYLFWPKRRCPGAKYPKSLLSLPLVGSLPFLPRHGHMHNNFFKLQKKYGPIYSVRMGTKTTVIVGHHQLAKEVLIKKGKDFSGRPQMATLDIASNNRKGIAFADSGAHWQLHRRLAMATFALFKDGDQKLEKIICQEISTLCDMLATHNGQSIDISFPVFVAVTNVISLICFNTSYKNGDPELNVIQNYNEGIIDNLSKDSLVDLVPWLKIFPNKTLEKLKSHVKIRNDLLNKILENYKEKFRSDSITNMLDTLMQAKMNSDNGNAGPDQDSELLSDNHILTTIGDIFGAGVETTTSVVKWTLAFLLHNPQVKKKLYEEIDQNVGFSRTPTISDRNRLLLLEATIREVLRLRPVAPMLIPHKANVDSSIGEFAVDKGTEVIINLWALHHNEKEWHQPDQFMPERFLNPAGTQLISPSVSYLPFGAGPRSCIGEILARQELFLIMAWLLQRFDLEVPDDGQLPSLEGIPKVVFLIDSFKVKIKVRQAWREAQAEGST
Method in brief: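 Enzyme source was purified membranes of A549 cells expressing human CYP17 from an adenoviral vector. 2 µg membrane protein in 0.05 M phosphate pH 7.5 with inhibitor, preincubated 5 min at 25 °C. Reaction started with 10 µM 17α-hydroxyprogesterone and 4.2 mM NADPH, run 60 min at 25 °C, methanol stop. Androstenedione quantified by LC/MS; IC50 is the mean of at least three experiments.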

[9] = biological target: T5, CYP2D6; assay: Inhibition of human hepatic CYP2D6 at 1 uM relative to control; type: ADME
[10] = biological target: T4, CYP2C19; assay: Inhibition of human hepatic CYP2C19 at 10 uM relative to control; type: ADME
[11] = biological target: T3, CYP1A2; assay: Inhibition of human hepatic CYP1A2 at 10 uM relative to control; type: ADME
[12] = biological target: T6, Steroid 17-alpha-hydroxylase/17,20 lyase; assay: Residual CYP17 activity in human NCI-H295R cells assessed as testosterone production at 1 uM measured after 72 hrs relative to control
[13] = system: Rattus norvegicus; assay: Suppression of serum testosterone levels in po dosed Sprague-Dawley rat administered as single dose measured up to 24 hrs post dose by ELISA; type: functional, organism-based
Method in brief: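 Serum was sampled before dosing and at 2, 4, 8 and 24 h. Testosterone was measured by ELISA and expressed as % of the mean pretreatment value; mean ± SEM, n = 6.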

[14] = biological target: T6, Steroid 17-alpha-hydroxylase/17,20 lyase; assay: Potency index, ratio of abiraterone IC50 to compound IC50 for recombinant human CYP17 expressed in human A549 cell membranes; type: cell-based
Method in brief: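 Human CYP17 came from purified membranes of A549 cells expressing the cloned gene through an adenoviral system. 2 µg membrane protein was preincubated with inhibitor in 0.05 M phosphate buffer, pH 7.5, at 25 °C for 5 min. The reaction was started with 10 µM 17α-hydroxyprogesterone and 4.2 mM NADPH, run 60 min at 25 °C and stopped with methanol. Androstenedione was quantified by LC/MS.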

T5 sequence (P10635 whole entry): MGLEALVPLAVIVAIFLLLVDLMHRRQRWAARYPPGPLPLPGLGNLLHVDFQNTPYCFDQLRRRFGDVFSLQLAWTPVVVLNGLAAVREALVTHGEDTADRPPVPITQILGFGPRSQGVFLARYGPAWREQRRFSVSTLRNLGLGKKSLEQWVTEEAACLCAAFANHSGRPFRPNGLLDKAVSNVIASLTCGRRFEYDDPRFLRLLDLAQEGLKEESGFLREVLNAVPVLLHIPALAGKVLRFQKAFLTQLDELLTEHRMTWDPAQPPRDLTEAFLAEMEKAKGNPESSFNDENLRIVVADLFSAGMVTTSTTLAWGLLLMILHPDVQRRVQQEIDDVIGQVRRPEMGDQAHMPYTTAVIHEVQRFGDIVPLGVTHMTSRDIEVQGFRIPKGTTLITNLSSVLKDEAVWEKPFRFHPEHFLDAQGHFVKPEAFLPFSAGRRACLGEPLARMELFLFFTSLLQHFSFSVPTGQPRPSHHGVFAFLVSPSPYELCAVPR
T4 sequence (P33261 whole entry): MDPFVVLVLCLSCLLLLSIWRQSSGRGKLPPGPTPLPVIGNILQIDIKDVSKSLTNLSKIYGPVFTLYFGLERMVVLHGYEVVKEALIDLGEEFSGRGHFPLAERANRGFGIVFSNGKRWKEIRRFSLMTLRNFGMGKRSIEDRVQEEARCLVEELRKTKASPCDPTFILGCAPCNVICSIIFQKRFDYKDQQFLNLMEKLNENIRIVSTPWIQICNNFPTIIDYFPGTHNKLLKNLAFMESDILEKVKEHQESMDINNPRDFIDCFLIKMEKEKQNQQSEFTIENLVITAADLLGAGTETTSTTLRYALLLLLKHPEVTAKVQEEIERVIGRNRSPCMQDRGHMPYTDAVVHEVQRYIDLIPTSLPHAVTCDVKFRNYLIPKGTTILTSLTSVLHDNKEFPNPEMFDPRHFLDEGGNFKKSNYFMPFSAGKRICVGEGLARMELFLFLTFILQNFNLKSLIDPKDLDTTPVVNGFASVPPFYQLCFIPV
Cytochrome P450 3A4, sequence (P08684 whole entry): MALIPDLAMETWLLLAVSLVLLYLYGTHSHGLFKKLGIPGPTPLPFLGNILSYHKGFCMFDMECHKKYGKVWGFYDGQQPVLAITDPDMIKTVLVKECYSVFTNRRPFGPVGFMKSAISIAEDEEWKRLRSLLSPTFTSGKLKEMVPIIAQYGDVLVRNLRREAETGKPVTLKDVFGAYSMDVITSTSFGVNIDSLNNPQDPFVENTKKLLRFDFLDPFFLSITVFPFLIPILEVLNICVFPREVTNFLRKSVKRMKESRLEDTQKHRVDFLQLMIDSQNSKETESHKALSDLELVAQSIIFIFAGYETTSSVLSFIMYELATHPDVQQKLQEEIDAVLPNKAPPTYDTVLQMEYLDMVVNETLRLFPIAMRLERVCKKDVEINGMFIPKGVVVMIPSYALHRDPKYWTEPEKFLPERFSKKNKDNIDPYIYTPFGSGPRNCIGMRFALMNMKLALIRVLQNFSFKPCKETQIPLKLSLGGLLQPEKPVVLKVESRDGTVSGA
T2 sequence (P11712 whole entry): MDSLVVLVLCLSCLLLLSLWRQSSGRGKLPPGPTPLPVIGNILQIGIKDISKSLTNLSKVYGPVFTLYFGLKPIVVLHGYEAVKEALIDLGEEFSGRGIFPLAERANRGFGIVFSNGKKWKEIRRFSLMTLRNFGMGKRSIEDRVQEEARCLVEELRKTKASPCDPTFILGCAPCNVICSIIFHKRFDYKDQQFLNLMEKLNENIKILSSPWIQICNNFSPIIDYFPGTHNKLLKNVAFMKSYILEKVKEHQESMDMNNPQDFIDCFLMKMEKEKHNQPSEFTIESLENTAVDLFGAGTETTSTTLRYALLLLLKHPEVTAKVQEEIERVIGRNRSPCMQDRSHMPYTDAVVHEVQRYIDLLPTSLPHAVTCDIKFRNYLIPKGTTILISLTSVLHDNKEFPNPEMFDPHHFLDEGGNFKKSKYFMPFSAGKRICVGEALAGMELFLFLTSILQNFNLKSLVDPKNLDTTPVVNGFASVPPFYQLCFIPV

IC50 [1]: 517 nM
SMILES: Brc1ccc2sc3c(c2c1)CCN(Cc1cccnc1)C3

IC50 [1]: 28.1 nM
inhibition at 10 µM [2]: 53.2%
inhibition at 1 µM [3]: 20.6%
inhibition at 1 µM [4]: 47.3%
IC50 [5]: 7900 nM
inhibition at 10 µM [6]: 83.7%
inhibition at 1 µM [7]: 6.6%
IC50 [8]: 29 nM
inhibition at 1 µM [9]: 37.5%
inhibition at 10 µM [10]: 92.5%
inhibition at 10 µM [11]: 71.6%
SMILES: Fc1ccc2sc3c(c2c1)CCN(Cc1cccnc1)C3

IC50 [1]: 980 nM
SMILES: C=C(C)c1ccncc1CN1CCc2c(sc3ccc(F)cc23)C1

IC50 [1]: 115 nM
SMILES: CC1(C)OB(c2ccc3sc4c(c3c2)CCN(Cc2cccnc2)C4)OC1(C)C

IC50 [1]: 61.1 nM
SMILES: Fc1ccc2sc3c(c2c1)CCN(Cc1cnccc1C1CC1)C3

IC50 [1]: 20.9 nM
inhibition at 10 µM [2]: 17.5%
inhibition at 1 µM [3]: 25.4%
inhibition at 1 µM [4]: 7.9%
IC50 [5]: 5280 nM
inhibition at 10 µM [6]: 18.9%
inhibition at 1 µM [7]: 0%
IC50 [8]: 23.7 nM
inhibition at 1 µM [9]: 1.3%
inhibition at 10 µM [10]: 71.6%
inhibition at 10 µM [11]: 71.2%
SMILES: Oc1ccc2sc3c(c2c1)CCN(Cc1cccnc1)C3

IC50 [1]: > 1000 nM
SMILES: CC(C)(C)OC(=O)Nc1ccc2sc3c(c2c1)CCN(Cc1cccnc1)C3

IC50 [1]: 24.7 nM
inhibition at 10 µM [2]: 82.5%
inhibition at 1 µM [3]: 34%
inhibition at 1 µM [4]: 39.6%
residual activity at 1 µM [12]: 74%
inhibition at 10 µM [6]: 78.5%
inhibition at 1 µM [7]: 31.6%
inhibition at 1 µM [9]: 10.4%
inhibition at 10 µM [10]: 91.6%
inhibition at 10 µM [11]: 92.5%
SMILES: C[C@]12CC[C@H](O)CC1=CC[C@@H]1[C@@H]2CC[C@]2(C)C(c3cccnc3)=CC[C@@H]12 [ABIRATERONE]

IC50 [1]: 33.9 nM
inhibition at 10 µM [2]: 53.8%
inhibition at 1 µM [3]: 8.7%
inhibition at 1 µM [4]: 0%
IC50 [5]: 6530 nM
inhibition at 10 µM [6]: 76.1%
inhibition at 1 µM [7]: 0%
IC50 [8]: 45 nM
inhibition at 1 µM [9]: 21.7%
inhibition at 10 µM [10]: 84.9%
inhibition at 10 µM [11]: 61.2%
SMILES: COc1cncc(CN2CCc3c(sc4ccc(F)cc34)C2)c1

IC50 [1]: 56.5 nM
inhibition at 10 µM [2]: 51.6%
inhibition at 1 µM [3]: 10.6%
inhibition at 1 µM [4]: 5.3%
IC50 [5]: 9030 nM
inhibition at 10 µM [6]: 62.5%
inhibition at 1 µM [7]: 0%
IC50 [8]: 45.4 nM
inhibition at 1 µM [9]: 50.8%
inhibition at 10 µM [10]: 61.3%
inhibition at 10 µM [11]: 69.5%
SMILES: Fc1cncc(CN2CCc3c(sc4ccc(F)cc34)C2)c1

IC50 [1]: 80.6 nM
SMILES: Fc1ccc2sc3c(c2c1)CCN(Cc1cncnc1)C3

IC50 [1]: 257 nM
SMILES: Cc1ccc2sc3c(c2c1)CCN(Cc1cccnc1)C3

IC50 [1]: 75.8 nM
SMILES: Fc1ccc2sc3c(c2c1)CCN(Cc1cnccc1Br)C3

IC50 [1]: 390 nM
SMILES: Fc1ccc2sc3c(c2c1)CCN(Cc1cncc2ccccc12)C3

IC50 [1]: 29.8 nM
inhibition at 10 µM [2]: 100%
inhibition at 1 µM [3]: 87.9%
inhibition at 1 µM [4]: 91.2%
IC50 [5]: 685 nM
inhibition at 10 µM [6]: 49.6%
inhibition at 1 µM [7]: 98.5%
IC50 [8]: 24.3 nM
inhibition at 1 µM [9]: 35.7%
inhibition at 10 µM [10]: 98.7%
inhibition at 10 µM [11]: 99.4%
SMILES: Fc1ccc2sc3c(c2c1)CCN(Cc1c[nH]cn1)C3

IC50 [1]: 257 nM
SMILES: N#Cc1ccc2sc3c(c2c1)CCN(Cc1cccnc1)C3

IC50 [1]: 15.8 nM
inhibition at 10 µM [2]: 21.8%
inhibition at 1 µM [3]: 16.3%
inhibition at 1 µM [4]: 11.7%
IC50 [5]: 8560 nM
residual activity at 1 µM [12]: 52%
inhibition at 10 µM [6]: 56.8%
inhibition at 1 µM [7]: 0%
IC50 [8]: 20.1 nM
inhibition at 1 µM [9]: 12%
inhibition at 10 µM [10]: 65.2%
inhibition at 10 µM [11]: 62.2%
SMILES: Cc1ccncc1CN1CCc2c(sc3ccc(F)cc23)C1
Activity [13]: Dose-dependent effect
Ratio IC50 [14]: 1.5

IC50 [1]: > 1000 nM
SMILES: COc1ccc2sc3c(c2c1)CCN(Cc1cccnc1)C3

IC50 [1]: 121 nM
SMILES: Cc1cncc(CN2CCc3c(sc4ccc(F)cc34)C2)c1

IC50 [1]: > 1000 nM
SMILES: O=C(c1cccnc1)N1CCc2c(sc3ccc(F)cc23)C1

SMILES: c1cncc(CN2CCc3c(sc4ccccc34)C2)c1
IC50 [1]: 28.1 to 54.9 nM

IC50 [1]: > 1000 nM
SMILES: CNC(=O)c1ccc2sc3c(c2c1)CCN(Cc1cccnc1)C3

IC50 [1]: > 1000 nM
SMILES: CC(=O)Nc1ccc2sc3c(c2c1)CCN(Cc1cccnc1)C3

IC50 [1]: 229 nM
SMILES: c1cncc(CN2CCc3c([nH]c4ccccc34)C2)c1

IC50 [1]: 535 nM
SMILES: CC(C)c1ccncc1CN1CCc2c(sc3ccc(F)cc23)C1

IC50 [1]: 449 nM
SMILES: Clc1ccc2sc3c(c2c1)CCN(Cc1cccnc1)C3

IC50 [1]: > 1000 nM
SMILES: Fc1ccc2sc3c(c2c1)CCN(Cc1ccncc1)C3

IC50 [1]: > 1000 nM
SMILES: Fc1ccc2sc3c(c2c1)CCN(Cc1cnccc1-c1ccccc1)C3
